Assay results: ChEMBL document CHEMBL4808228, “Synthesis of novel 1,2,4-trioxanes and antimalarial evaluation against multidrug-resistant Plasmodium yoelii nigeriensis” (2021)

Columns and labels:
Type in all cases: functional
Plasmodium yoelii [1] = assay: Antimalarial activity against multidrug-resistant Plasmodium yoelii infected in Swiss mouse assessed as inhibition of parasitemia at 48 mg/kg, po for 4 days measured on day 4 relative to control; details: 96 h, time 4 day
Procedure, shortened: (§1)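 Swiss mice (25 ± 1 g), five per dose, were infected with 1 X 10⁶ parasitized RBC on day 0. Dosing was oral on days 0–3, twice daily, in groundnut oil (0.1 ml per dose). Day-4 thin-smear parasitaemia gave % suppression = [(C−T)/C] × 100 versus the control group. 100% meant no parasites in 50 oil immersion fields.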

Plasmodium yoelii [2] = assay: Antimalarial activity against multidrug-resistant Plasmodium yoelii infected in Swiss mouse assessed as inhibition of parasitemia at 48 mg/kg, im for 4 days measured on day 4 relative to control; details: 96 h, time 4 day
Procedure, shortened: (§2)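 In this im regimen, mice (Swiss, 25 ± 1 g; n = 5 per dose) received 1 X 10⁶ parasitized RBC on day 0 and were treated on days 0–3 in two divided daily doses. Parasitaemia on day 4 was read from thin blood smears, and suppression = [(C−T)/C] × 100 relative to the control group. Full suppression meant none seen in 50 oil immersion fields.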

Plasmodium yoelii [3] = assay: Antimalarial activity against multidrug-resistant Plasmodium yoelii infected in Swiss mouse assessed as animal survival at 48 mg/kg, po for 4 days and measured for 28 days; details: 672 h, time 28 day
Procedure, shortened: (§3)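 Swiss mice (25 ± 1 g) were inoculated with 1 X 10⁶ parasitized RBC on day 0. Groups of five were dosed orally on days 0–3 in two divided daily doses, in groundnut oil, 0.1 ml per dose. Thin blood smears were read on days 4–28, and mice without patent infection by day 28 counted as cured. β-Arteether was the positive control.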

Plasmodium yoelii [4] = assay: Antimalarial activity against multidrug-resistant Plasmodium yoelii infected in Swiss mouse assessed as animal survival at 48 mg/kg, im for 4 days and measured for 28 days; details: 672 h, time 28 day
Procedure, shortened: (§4)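 Intramuscular dosing of groups of five Swiss mice (25 ± 1 g) infected on day 0 with 1 X 10⁶ parasitized RBC, on days 0–3 in two divided daily doses. Parasitaemia came from thin blood smears over days 4–28. Animals without patent infection till day 28 were recorded as cured. The strain is resistant to chloroquine, mefloquine and halofantrine.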

Plasmodium yoelii [5] = assay: Antimalarial activity against multidrug-resistant Plasmodium yoelii infected in Swiss mouse assessed as inhibition of parasitemia at 96 mg/kg, po for 4 days measured on day 4 relative to control; details: 96 h, time 4 day; procedure, shortened: as §1
Plasmodium yoelii [6] = assay: Antimalarial activity against multidrug-resistant Plasmodium yoelii infected in Swiss mouse assessed as inhibition of parasitemia at 96 mg/kg, im for 4 days measured on day 4 relative to control; details: 96 h, time 4 day; procedure, shortened: as §2
Plasmodium yoelii [7] = assay: Antimalarial activity against multidrug-resistant Plasmodium yoelii infected in Swiss mouse assessed as animal survival at 96 mg/kg, po for 4 days and measured for 28 days; details: 672 h, time 28 day; procedure, shortened: as §3
Plasmodium yoelii [8] = assay: Antimalarial activity against multidrug-resistant Plasmodium yoelii infected in Swiss mouse assessed as animal survival at 96 mg/kg, im for 4 days and measured for 28 days; details: 672 h, time 28 day; procedure, shortened: as §4
Plasmodium yoelii [9] = assay: Antimalarial activity against multidrug-resistant Plasmodium yoelii infected in Swiss mouse assessed as inhibition of parasitemia at 24 mg/kg, po for 4 days measured on day 4 relative to control; details: 96 h, time 4 day; procedure, shortened: as §1
Plasmodium yoelii [10] = assay: Antimalarial activity against multidrug-resistant Plasmodium yoelii infected in Swiss mouse assessed as inhibition of parasitemia at 24 mg/kg, im for 4 days measured on day 4 relative to control; details: 96 h, time 4 day; procedure, shortened: as §2
Plasmodium yoelii [11] = assay: Antimalarial activity against multidrug-resistant Plasmodium yoelii infected in Swiss mouse assessed as animal survival at 24 mg/kg, po for 4 days and measured for 28 days; details: 672 h, time 28 day; procedure, shortened: as §3
Plasmodium yoelii [12] = assay: Antimalarial activity against multidrug-resistant Plasmodium yoelii infected in Swiss mouse assessed as animal survival at 24 mg/kg, im for 4 days and measured for 28 days; details: 672 h, time 28 day; procedure, shortened: as §4
Plasmodium yoelii [13] = assay: Antimalarial activity against multidrug-resistant Plasmodium yoelii infected in Swiss mouse assessed as inhibition of parasitemia at 48 mg/kg, im for 4 days measured on day 4 relative to po dosed artemisinin; details: time 4 day
Plasmodium yoelii [14] = assay: Antimalarial activity against multidrug-resistant Plasmodium yoelii infected in Swiss mouse assessed as inhibition of parasitemia at 48 mg/kg, po for 4 days measured on day 4 relative to po dosed artemisinin; details: time 4 day

| SMILES | inhibition in vivo at 48 mg/kg (Plasmodium yoelii [1]) [%] | inhibition in vivo at 48 mg/kg (Plasmodium yoelii [2]) [%] | survival at 48 mg/kg (Plasmodium yoelii [3]) [%] | survival at 48 mg/kg (Plasmodium yoelii [4]) [%] | inhibition in vivo at 96 mg/kg (Plasmodium yoelii [5]) [%] | inhibition in vivo at 96 mg/kg (Plasmodium yoelii [6]) [%] | survival at 96 mg/kg (Plasmodium yoelii [7]) [%] | survival at 96 mg/kg (Plasmodium yoelii [8]) [%] | further results |
| --- | --- | --- | --- | --- | --- | --- | --- | --- | --- |
| C=C(c1ccc(Oc2ccc3ccc(OCCO)cc3c2)cc1)C1COC2(OO1)C1CC3CC(C1)CC2C3 (centres undefined) | 83.2 | 51.4 | 0 | 0 |  |  |  |  |  |
| C=C(c1ccc(Oc2ccc(OCCOC(=O)CCC(=O)O)cc2)cc1)C1COC2(OO1)C1CC3CC(C1)CC2C3 (centres undefined) |  |  |  |  | 35.6 | 100 | 0 | 40 |  |
| C=C(c1ccc(Oc2cccc3c(OCCO)cccc23)cc1)C1COC2(CCCCC2)OO1 (centres undefined) | 38.2 | 46.2 | 0 | 0 |  |  |  |  |  |
| C=C(c1ccc(Oc2ccc(OCCO)cc2)cc1)C1COC2(CCCC2)OO1 (centres undefined) |  |  |  |  | 38.4 | 85.2 | 0 | 0 |  |
| C=C(c1ccc(Oc2ccc3ccc(OCCOC(=O)CCC(=O)O)cc3c2)cc1)C1COC2(CCCCC2)OO1 (centres undefined) | 100 | 100 |  | 60 |  |  |  |  |  |
| C=C(c1ccc(Oc2cccc3c(OCCO)cccc23)cc1)C1COC2(CCCC2)OO1 (centres undefined) | 44.1 | 46.2 | 0 | 0 |  |  |  |  |  |
| C=C(c1ccc(Oc2ccc3ccc(OCCOC(=O)CCC(=O)O)cc3c2)cc1)C1COC2(CCCC2)OO1 (centres undefined) | 100 | 100 | 100 | 100 |  |  |  |  | inhibition in vivo at 24 mg/kg (Plasmodium yoelii [9]): 100%; inhibition in vivo at 24 mg/kg (Plasmodium yoelii [10]): 100%; survival at 24 mg/kg (Plasmodium yoelii [11]): 0%; survival at 24 mg/kg (Plasmodium yoelii [12]): 80%; fold change (FC) (Plasmodium yoelii [13]): 2; fold change (FC) (Plasmodium yoelii [14]): 2 |
| C=C(c1ccc(Oc2cccc3c(OCCOC(=O)CCC(=O)O)cccc23)cc1)C1COC2(CCCCC2)OO1 (centres undefined) | 49.8 | 26.6 | 0 | 0 |  |  |  |  |  |
| C=C(c1ccc(Oc2cccc3c(OCCO)cccc23)cc1)C1COC2(OO1)C1CC3CC(C1)CC2C3 (centres undefined) | 100 | 46.2 | 40 | 0 |  |  |  |  |  |
| C=C(c1ccc(Oc2cccc3c(OCCOC(=O)CCC(=O)O)cccc23)cc1)C1COC2(OO1)C1CC3CC(C1)CC2C3 (centres undefined) | 27.5 | 42.2 | 0 | 0 |  |  |  |  |  |
| C=C(c1ccc(Oc2ccc3ccc(OCCO)cc3c2)cc1)C1COC2(CCCC2)OO1 (centres undefined) | 100 | 100 | 80 | 80 |  |  |  |  |  |
| C=C(c1ccc(Oc2ccc(OCCOC(=O)CCC(=O)O)cc2)cc1)C1COC2(CCCCC2)OO1 (centres undefined) |  |  |  |  | 10 | 28.4 | 0 | 0 |  |
| C=C(c1ccc(Oc2cccc3c(OCCOC(=O)CCC(=O)O)cccc23)cc1)C1COC2(CCCC2)OO1 (centres undefined) | 39.4 | 28.3 | 0 | 0 |  |  |  |  |  |
| C=C(c1ccc(Oc2ccc3ccc(OCCOC(=O)CCC(=O)O)cc3c2)cc1)C1COC2(OO1)C1CC3CC(C1)CC2C3 (centres undefined) | 77.4 | 58.8 | 0 | 0 |  |  |  |  |  |
| C=C(c1ccc(Oc2ccc3ccc(OCCO)cc3c2)cc1)C1COC2(CCCCC2)OO1 (centres undefined) | 83.5 | 71.6 | 0 | 0 |  |  |  |  |  |
| C=C(c1ccc(Oc2ccc(OCCOC(=O)CCC(=O)O)cc2)cc1)C1COC2(CCCC2)OO1 (centres undefined) |  |  |  |  | 44.3 | 77.8 | 0 | 0 |  |
| C=C(c1ccc(Oc2ccc(OCCO)cc2)cc1)C1COC2(OO1)C1CC3CC(C1)CC2C3 (centres undefined) | 85.5 |  | 0 |  | 100 | 100 | 100 | 0 |  |
| C[C@@H]1CC[C@H]2[C@@H](C)C(=O)O[C@@H]3O[C@@]4(C)CC[C@@H]1[C@]32OO4 [ARTEMISININ] |  | 100 |  | 100 | 100 |  |  |  | inhibition in vivo at 24 mg/kg (Plasmodium yoelii [10]): 100%; survival at 24 mg/kg (Plasmodium yoelii [12]): 80% |
| C=C(c1ccc(Oc2ccc(OCCO)cc2)cc1)C1COC2(CCCCC2)OO1 (centres undefined) |  |  |  |  | 45.4 | 72.4 | 0 | 0 |  |
